{"source": "paper PMC3702173", "about": "(Circulation research, 2013)", "key": {"[1]": {"test_system": "murine monocytes (ICAM-1 or VCAM-1 binding)", "format": "cell-based, mouse", "details": "PMA 50ng/ml, MCP-1 50ng/ml, CRAMP 1µg/ml; ICAM-1-Fc or VCAM-1-Fc; n=5", "procedure,_shortened": "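Mouse peripheral leukocytes exposed to PMA (50ng/ml), MCP-1 (50ng/ml) or CRAMP (1µg/ml) with ICAM-1-Fc or VCAM-1-Fc plus anti-Fc antibody; monocyte subsets gated by CD45, CD11b, CD115 and Gr1 staining; ligand binding read by flow cytometry; n=5.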"}, "[2]": {"test_system": "classical CD14^++CD16^− monocytes", "format": "cell-based, human", "details": "for Monocyte adhesion to P-selectin/ICAM-1 or P-selectin/VCAM-1: substance coimmobilized, LL37/MCP1 n=8, mLL37 n=3"}, "[3]": {"test_system": "HUVEC", "experiment": "Transendothelial transport", "format": "cell-based, human", "details": "for Effect on transendothelial LL37 transportation: pretreatment of HUVEC with inhibitor or enzyme"}, "[4]": {"test_system": "activated CD11b and VLA4 (β1- and β2-integrins) on monocytes", "experiment": "Integrin activation", "format": "cell-based, human", "details": "LL37 1µg/ml; for Integrin activation on non-classical CD14^+CD16^++ monocytes: MCP-1 50ng/ml, Online Figure V"}, "[5]": {"test_system": "classical monocytes (Ly6C^+)", "format": "in vivo, mouse"}, "[6]": {"test_system": "endothelium (baso-apical transport of CRAMP)", "format": "in vivo, mouse", "details": "n=4", "procedure,_shortened": "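Neutropenic Darc−/− mice (1A8, 50µg/mouse i.p., 8h before stimuli) were injected intrascrotally with TNF (50ng, 4h) plus CRAMP (1µg). Fluorescent beads conjugated with anti-CRAMP antibody were then injected, and immobilised luminal beads were counted by intravital microscopy; n=4.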"}, "[7]": {"test_system": "classical monocytes", "experiment": "Classical monocyte accumulation in peritoneum upon stimulation with TNF", "format": "in vivo, mouse", "details": "CRAMP-deficient mice, local application of CRAMP, unpublished data"}, "[8]": {"test_system": "non-classical monocytes", "details": "mouse cremaster muscle in vivo", "procedure,_shortened": "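Cx3cr1egfp/WT mice, either with intact white cell count or made neutropenic with 1A8 (50µg i.p., 12h before), got TNF (50ng, 12h) intrascrotally. Anti-Ly6C (1µg i.v.) separated subsets, with non-classical monocytes GFP+ only. Cremaster adhesion was quantified by intravital microscopy; n=6.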"}, "[9]": {"test_system": "human non-classical CD14^+CD16^++ monocytes", "format": "cell-based", "details": "LL37 (1µg) deposited 15 min prior to perfusion; TNF-activated HUVEC; n=6", "procedure,_shortened": "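Human non-classical CD14+CD16++ monocytes perfused in a flow chamber over HUVEC monolayers activated with TNF (20ng, 12h); LL37 (1µg) deposited on the monolayer 15 min before perfusion; adherent cells counted; n=6.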"}, "[10]": {"test_system": "endothelial adhesion molecules on HUVEC", "experiment": "Expression of endothelial adhesion molecules on HUVEC", "format": "cell-based, human", "details": "treatment of HUVEC with LL37"}, "[11]": {"test_system": "P2X7", "experiment": "Surface plasmon resonance, receptor proteoliposomes on immobilized LL37", "format": "binding", "details": "LL37 immobilized on CM4 chip; receptor-containing proteoliposomes; not shown"}, "[12]": {"test_system": "DARC", "experiment": "Interaction of DARC and LL37", "format": "binding", "details": "Online Figure IV"}, "[13]": {"test_system": "FPR2", "details": "ref [6]; cited from earlier work"}, "[14]": {"test_system": "monocytes", "details": "ref [40]; cited from earlier work"}, "[15]": {"test_system": "P2X7", "details": "LPS-primed monocytes; via P2X7; ref [41]; cited from earlier work"}, "[16]": {"test_system": "various T-cells, smooth muscle cells, and epithelial cells", "details": "ref [44], [45]; cited from earlier work"}, "[17]": {"test_system": "neutrophils", "details": "ref [24]; cited from earlier work"}}, "note": "Entries after “also recorded” stand apart in the source; their conditions may differ.", "data": [{"compound": "CCCCCCCCCCCCCC(=O)O[C@@H]1[C@@H](C)[C@@]2(O)[C@@H](C=C(CO)C[C@]3(O)C(=O)C(C)=C[C@@H]23)[C@@H]2C(C)(C)[C@]12OC(C)=O", "note": "[PMA, phorbol-12-myristate-13-acetate, reference compound]", "values": [{"measurement": "ICAM-1 and VCAM-1 binding to classical monocytes", "setting": "[1]", "value": "increased binding of ICAM-1 or VCAM-1"}]}, {"compound": "Cc1ccc2c(c1)C1(CCN(CCc3nc(-c4ccccc4)oc3C)CC1)OC(=O)N2", "note": "[RS504393, reference compound]", "values": [{"measurement": "Effect on MCP1-mediated monocyte adhesion", "setting": "[2]; RS504393 1µM, P-selectin/ICAM-1 or P-selectin/VCAM-1, n=8", "value": "blocked"}]}, {"compound": "O=C(Nc1ccc([N+](=O)[O-])cc1O)Nc1ccccc1Br", "note": "[SB225002]", "values": [{"measurement": "Effect on transendothelial LL37 transportation", "setting": "[3]; n=6", "value": "did not impact on transendothelial LL37 transportation"}]}, {"compound": "COc1cc2c(c(OC)c1OC)-c1ccc(OC)c(=O)cc1[C@@H](NC(C)=O)CC2", "note": "[colchicine]", "values": [{"measurement": "Effect on transendothelial LL37 transportation", "setting": "[3]; n=6", "value": "abrogated"}]}, {"compound": "C=C1[C@@H](C)[C@H]2[C@H](Cc3ccccc3)NC(=O)[C@]23OC(=O)/C=C/[C@H](O)CCC[C@@H](C)C/C=C/[C@H]3[C@@H]1O", "note": "[cytochalasin B]", "values": [{"measurement": "Effect on transendothelial LL37 transportation", "setting": "[3]; n=6", "value": "abrogated"}]}, {"compound": "CCCCC[C@@H](O)[C@H]1C(=O)O[C@H](C)[C@@H](O)/C=C/C=C/C=C/C=C/C=C(\\C)[C@@H](O)C[C@H](O)C[C@H](O)C[C@H](O)C[C@H](O)C[C@H](O)C[C@@H]1O", "note": "[filipin]", "values": [{"measurement": "Effect on transendothelial LL37 transportation", "setting": "[3]; n=6", "value": "clear-cut decreases of LL37 transcytosis"}]}, {"compound": "CCCCOc1ccc(C(=O)NN2C(=O)c3ccccc3NC2c2ccc(O)cc2)cc1", "note": "(stereo not shown) [quin-C7, reference compound]", "values": [{"measurement": "Effect on LL37-induced integrin activation", "setting": "[4]; quin-C7 1µM, U73122 100nM, classical monocytes, n=4", "value": "fully abrogated integrin activation induced by LL37"}]}, {"compound": "Cc1ccc(C(=O)Nc2ccc(S(=O)(=O)O)c3cc(S(=O)(=O)O)cc(S(=O)(=O)O)c23)cc1NC(=O)c1cccc(NC(=O)Nc2cccc(C(=O)Nc3cc(C(=O)Nc4ccc(S(=O)(=O)O)c5cc(S(=O)(=O)O)cc(S(=O)(=O)O)c45)ccc3C)c2)c1", "note": "[suramin]", "values": [{"measurement": "Effect on transendothelial LL37 transportation", "setting": "[3]; n=6", "value": "did not impact on transendothelial LL37 transportation"}]}, {"compound": "CRAMP", "values": [{"measurement": "Adhesion of classical monocytes in Cramp^−/− mice", "setting": "[5]; Cramp^−/− mice, intrascrotal TNF with CRAMP 1µg vs TNF alone, n=5", "value": "restored the defect in Cramp^−/− mice; also recorded: restores adhesion of classical monocytes"}, {"measurement": "Adhesion of classical monocytes, overall statement, mouse cremaster", "setting": "[5]; mouse cremaster muscle in vivo", "value": "induce adhesion of classical monocytes"}, {"measurement": "Adhesion of classical monocytes in Fpr1^−/− mice", "setting": "[5]; neutropenic Fpr1^−/− mice, TNF and CRAMP 1µg, n=6", "value": "resulted in increased adhesion in Fpr1^−/− mice"}, {"measurement": "Adhesion of classical monocytes in Fpr2^−/− mice", "setting": "[5]; neutropenic Fpr2^−/− mice, TNF and CRAMP 1µg, n=6", "value": "this response was not observed in Fpr2^−/− mice"}, {"measurement": "Transportation of CRAMP across endothelium in Darc^−/− mice", "setting": "[6]; neutropenic Darc^−/− mice, TNF 50ng, 4h, and CRAMP 1µg intrascrotal", "value": "maintained in Darc^−/− mice"}, {"measurement": "Luminal CRAMP in WT mice", "setting": "[6]; neutropenic WT mice, TNF 50ng and CRAMP 1µg intrascrotal", "value": "luminal CRAMP was detected 4h after intrascrotal CRAMP injection"}, {"measurement": "ICAM-1 and VCAM-1 binding to classical monocytes", "setting": "[1]", "value": "increased binding of ICAM-1 or VCAM-1; also recorded: enhances ICAM-1 and VCAM-1 binding to classical monocytes"}, {"measurement": "Accumulation of classical monocytes into peritoneum", "setting": "[7]", "value": "rescued by local application of CRAMP"}, {"measurement": "Adhesion of non-classical monocytes, mouse cremaster", "setting": "[8]", "value": "not of non-classical monocytes"}]}, {"compound": "LL37: human cathelicidin; linear peptide; FITC-labelled form used in transport experiment", "values": [{"measurement": "Adhesion of non-classical monocytes, in vitro flow chamber", "setting": "[9]", "value": "not of non-classical monocytes"}, {"measurement": "Effect on expression of endothelial adhesion molecules", "setting": "[10]", "value": "did not impact on expression of endothelial adhesion molecules"}, {"measurement": "Transendothelial LL37 transportation at 4°C", "setting": "[3]; 4 °C, n=6", "value": "abrogated at 4 °C"}, {"measurement": "Time until LL37 accumulation on HUVEC surface", "setting": "[3]; time course, antibody-stained surface-bound LL37", "value": "≥ 2", "unit": "h"}, {"measurement": "Binding to P2X7", "setting": "[11]", "value": "no interaction with LL37"}, {"measurement": "Interaction with DARC", "setting": "[12]", "value": "could not detect an interaction between DARC and LL37"}, {"measurement": "Monocyte adhesion to P-selectin/ICAM-1 or P-selectin/VCAM-1", "setting": "[2]", "value": "strongly enhanced monocyte adhesion"}, {"measurement": "Integrin activation on non-classical CD14^+CD16^++ monocytes", "setting": "[4]", "value": "not on non-classical CD14^+CD16^++ monocytes"}, {"measurement": "Effect of serum on direct chemotactic activity", "setting": "[13]", "value": "not affected by serum"}, {"measurement": "Production and release of IL8", "setting": "[14]", "value": "induces the production and release of IL8 from monocytes"}, {"measurement": "Processing and release of IL-1 β", "setting": "[15]", "value": "induced processing and release of the potent cytokine IL-1 β"}, {"measurement": "Apoptosis", "setting": "[16]", "value": "promotes apoptosis in various T-cells, smooth muscle cells, and epithelial cells"}, {"measurement": "Apoptotic cell death in neutrophils", "setting": "[17]", "value": "inhibit apoptotic cell death in neutrophils"}]}, {"compound": "MCP1: classical chemokine, CCR2 ligand (CCL2/MCP-1)", "values": [{"measurement": "Monocyte adhesion to P-selectin/ICAM-1 or P-selectin/VCAM-1", "setting": "[2]", "value": "strongly enhanced monocyte adhesion"}, {"measurement": "Integrin activation on non-classical CD14^+CD16^++ monocytes", "setting": "[4]", "value": "not on non-classical CD14^+CD16^++ monocytes"}, {"measurement": "ICAM-1 and VCAM-1 binding to classical monocytes", "setting": "[1]", "value": "increased binding of ICAM-1 or VCAM-1"}]}, {"compound": "boc-PLPLP", "values": [{"measurement": "Effect on transendothelial LL37 transportation", "setting": "[3]; n=6", "value": "did not impact on transendothelial LL37 transportation"}]}]}
